Source: ChEMBL document CHEMBL3860088, “Design, synthesis, and evaluation of novel porcupine inhibitors featuring a fused 3-ring system based on the 'reversed' amide scaffold” (Bioorg Med Chem, 2016)
Calls of active or inactive are those of the source. The calls are words filed in the database; no cut-off is given here.

What was measured:
[1] = target: T1, Protein-serine O-palmitoleoyltransferase porcupine (Mus musculus, UniProt Q9JJJ7); test: Inhibition of porcupine in mouse L Wnt3A cells co-cultured with HEK293 cells after 48 hrs by Super-top flash reporter gene assay; type: cell-based
T1 sequence (Q9JJJ7 whole entry): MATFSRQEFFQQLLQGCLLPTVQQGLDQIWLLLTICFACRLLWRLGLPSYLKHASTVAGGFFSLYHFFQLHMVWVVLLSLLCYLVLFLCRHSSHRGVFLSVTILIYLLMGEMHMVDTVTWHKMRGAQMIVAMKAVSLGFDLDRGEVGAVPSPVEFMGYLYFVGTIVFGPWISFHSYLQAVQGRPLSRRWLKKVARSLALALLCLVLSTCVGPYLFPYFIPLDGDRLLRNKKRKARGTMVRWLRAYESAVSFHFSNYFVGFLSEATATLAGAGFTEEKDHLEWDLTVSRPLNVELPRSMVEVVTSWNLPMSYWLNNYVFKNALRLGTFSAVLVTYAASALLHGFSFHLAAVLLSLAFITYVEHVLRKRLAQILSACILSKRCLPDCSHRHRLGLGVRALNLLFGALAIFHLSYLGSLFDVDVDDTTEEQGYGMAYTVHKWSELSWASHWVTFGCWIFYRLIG
Method in brief: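 Readout was luminescence inhibition in a co-culture of Wnt-producing LWnt3A cells with Wnt-responding HEK293 cells. Values are geometric means of at least two runs ± SEM, with a reference inhibitor run as a standard in every assay.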

[2] = Solubility of the compound in FaSSIF at pH 6.5 at 4 mg/ml by LC-MS/MS analysis; type: physicochemical
Method in brief: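 HCl salt suspended at 4 mg/mL in FaSSIF (pH 6.5), shaken 1 h, then equilibrated overnight at room temperature. After centrifugation, supernatant concentration was measured by LC-MS/MS.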

[3] = Effect on Wnt3A level in HEK293T cells transfected with pLibin-WNT3A plasmid at 0.1 uM after 48 hrs by Western blot method; type: ADME, cell-based; settings: human, hek-293t
Method in brief: (§1)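 Cells were HEK293T transfected with pLinbin-Wnt3A plasmid or vehicle control, then exposed to compound (0.1 µM) or left untreated. After 48 h, Western blot was run on both the cell lysate and the culture medium to follow Wnt3A.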

CYP3A4 = CYP3A4 (Homo sapiens, UniProt P08684); test: Inhibition of CYP3A4 in human liver microsomes at 10 uM using midazolam as substrate preincubated for 10 mins followed by NADPH addition measured after 10 mins by LC-MS/MS analysis; type: ADME; settings: probe midazolam
CYP3A4, sequence (P08684 whole entry): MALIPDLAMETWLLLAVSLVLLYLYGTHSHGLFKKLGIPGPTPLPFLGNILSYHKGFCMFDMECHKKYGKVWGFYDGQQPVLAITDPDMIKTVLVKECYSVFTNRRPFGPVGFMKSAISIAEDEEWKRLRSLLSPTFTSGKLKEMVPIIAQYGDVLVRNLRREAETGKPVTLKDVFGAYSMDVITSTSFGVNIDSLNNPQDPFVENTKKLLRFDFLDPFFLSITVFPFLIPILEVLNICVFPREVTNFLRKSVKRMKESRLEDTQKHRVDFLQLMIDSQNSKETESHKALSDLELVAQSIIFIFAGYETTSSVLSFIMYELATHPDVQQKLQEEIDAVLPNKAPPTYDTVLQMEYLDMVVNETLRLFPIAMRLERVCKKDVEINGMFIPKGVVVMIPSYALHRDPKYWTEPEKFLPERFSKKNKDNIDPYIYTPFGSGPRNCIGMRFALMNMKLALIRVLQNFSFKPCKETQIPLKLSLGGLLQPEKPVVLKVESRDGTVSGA

[4] = Intrinsic clearance in mouse liver microsomes at 1 uM preincubated for 10 mins followed by NADPH addition measured for 30 to 60 mins by LC-MS/MS analysis; type: ADME; settings: read-out: CLH
CYP2C19 = CYP2C19 (Homo sapiens, UniProt P33261); test: Inhibition of CYP2C19 in human liver microsomes at 10 uM preincubated for 10 mins followed by NADPH addition measured after 10 mins by LC-MS/MS analysis; type: ADME
CYP2C19, sequence (P33261 whole entry): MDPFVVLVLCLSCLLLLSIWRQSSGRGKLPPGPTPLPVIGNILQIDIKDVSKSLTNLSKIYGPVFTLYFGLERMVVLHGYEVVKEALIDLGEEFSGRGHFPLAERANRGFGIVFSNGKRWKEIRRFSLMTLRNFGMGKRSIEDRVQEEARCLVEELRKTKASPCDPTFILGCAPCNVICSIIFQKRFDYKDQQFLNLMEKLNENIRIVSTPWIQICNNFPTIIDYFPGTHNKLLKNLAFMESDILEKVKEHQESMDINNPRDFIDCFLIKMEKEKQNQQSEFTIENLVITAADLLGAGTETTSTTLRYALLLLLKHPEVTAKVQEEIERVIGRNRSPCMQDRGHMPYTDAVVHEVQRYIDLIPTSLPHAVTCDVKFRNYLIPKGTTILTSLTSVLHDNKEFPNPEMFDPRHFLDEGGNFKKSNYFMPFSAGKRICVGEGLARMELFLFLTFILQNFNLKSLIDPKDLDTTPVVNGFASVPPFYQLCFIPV

[5] = Chemical stability in simulated gastric fluid assessed as remaining compound levels at 200 uM at 40 degC after 24 hrs by HPLC method; type: ADME; settings: read-out: Stability
Method in brief: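 Test compound held at 200 µM in simulated gastric fluid, 40 °C for 24 h; remaining compound then assessed.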

[6] = Half life in rat liver microsomes at 1 uM preincubated for 10 mins followed by NADPH addition measured for 30 to 60 mins by LC-MS/MS analysis; type: ADME
CYP2C9 = CYP2C9 (Homo sapiens, UniProt P11712); test: Inhibition of CYP2C9 in human liver microsomes at 10 uM preincubated for 10 mins followed by NADPH addition measured after 10 mins by LC-MS/MS analysis; type: ADME
CYP2C9, sequence (P11712 whole entry): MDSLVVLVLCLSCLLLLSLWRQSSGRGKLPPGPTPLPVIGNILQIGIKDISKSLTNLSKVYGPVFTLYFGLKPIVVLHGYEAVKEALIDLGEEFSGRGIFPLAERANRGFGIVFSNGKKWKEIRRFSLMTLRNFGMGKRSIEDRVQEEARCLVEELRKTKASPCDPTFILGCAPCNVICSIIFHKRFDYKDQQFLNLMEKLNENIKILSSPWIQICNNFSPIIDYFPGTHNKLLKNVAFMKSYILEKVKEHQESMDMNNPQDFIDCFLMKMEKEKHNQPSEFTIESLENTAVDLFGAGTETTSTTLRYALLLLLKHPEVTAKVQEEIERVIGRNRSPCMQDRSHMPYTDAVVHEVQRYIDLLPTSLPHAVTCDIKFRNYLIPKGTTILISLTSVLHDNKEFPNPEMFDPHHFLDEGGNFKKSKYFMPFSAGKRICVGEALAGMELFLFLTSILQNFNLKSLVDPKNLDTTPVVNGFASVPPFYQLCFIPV

[7] = Half life in mouse liver microsomes at 1 uM preincubated for 10 mins followed by NADPH addition measured for 30 to 60 mins by LC-MS/MS analysis; type: ADME
[8] = Intrinsic clearance in human liver microsomes at 1 uM preincubated for 10 mins followed by NADPH addition measured for 30 to 60 mins by LC-MS/MS analysis; type: ADME; settings: read-out: CLH
CYP1A2 = target: T2, CYP1A2 (Homo sapiens, UniProt P05177); test: Inhibition of CYP1A2 in human liver microsomes at 10 uM preincubated for 10 mins followed by NADPH addition measured after 10 mins by LC-MS/MS analysis; type: ADME
T2 sequence (P05177 whole entry): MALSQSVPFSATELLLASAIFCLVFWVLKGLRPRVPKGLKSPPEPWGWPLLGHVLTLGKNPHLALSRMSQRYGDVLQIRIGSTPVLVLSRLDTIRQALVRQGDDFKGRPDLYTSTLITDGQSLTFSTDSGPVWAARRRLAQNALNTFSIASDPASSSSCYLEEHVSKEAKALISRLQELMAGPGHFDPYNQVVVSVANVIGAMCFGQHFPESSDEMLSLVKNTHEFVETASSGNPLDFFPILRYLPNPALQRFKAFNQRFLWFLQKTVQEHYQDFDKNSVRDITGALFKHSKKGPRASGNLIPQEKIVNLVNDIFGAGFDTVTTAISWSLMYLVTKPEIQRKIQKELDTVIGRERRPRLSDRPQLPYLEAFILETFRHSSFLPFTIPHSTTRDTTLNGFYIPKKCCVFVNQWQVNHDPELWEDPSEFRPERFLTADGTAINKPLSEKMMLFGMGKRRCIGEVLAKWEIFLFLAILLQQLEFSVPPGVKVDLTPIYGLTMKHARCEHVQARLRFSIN

[9] = Intrinsic clearance in rat liver microsomes at 1 uM preincubated for 10 mins followed by NADPH addition measured for 30 to 60 mins by LC-MS/MS analysis; type: ADME; settings: read-out: CLH
CYP2D6 = CYP2D6 (Homo sapiens, UniProt P10635); test: Inhibition of CYP2D6 in human liver microsomes at 10 uM using dextromethorphan as substrate preincubated for 10 mins followed by NADPH addition measured after 10 mins by LC-MS/MS analysis; type: ADME; settings: probe dextromethorphan
CYP2D6, sequence (P10635 whole entry): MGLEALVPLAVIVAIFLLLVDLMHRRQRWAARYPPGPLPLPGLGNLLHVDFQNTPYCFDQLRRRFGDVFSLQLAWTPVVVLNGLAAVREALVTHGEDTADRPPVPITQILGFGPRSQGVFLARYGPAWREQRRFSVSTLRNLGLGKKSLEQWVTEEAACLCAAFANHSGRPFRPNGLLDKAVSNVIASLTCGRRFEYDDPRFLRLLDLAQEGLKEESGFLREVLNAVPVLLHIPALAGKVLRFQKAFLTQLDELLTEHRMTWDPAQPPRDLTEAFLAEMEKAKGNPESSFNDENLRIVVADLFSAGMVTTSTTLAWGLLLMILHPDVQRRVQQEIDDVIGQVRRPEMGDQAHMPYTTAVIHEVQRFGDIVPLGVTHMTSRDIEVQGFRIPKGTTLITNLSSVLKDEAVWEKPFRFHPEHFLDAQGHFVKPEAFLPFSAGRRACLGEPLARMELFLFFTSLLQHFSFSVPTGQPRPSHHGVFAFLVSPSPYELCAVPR

[10] = Metabolic stability in rat plasma assessed as remaining compound levels at 1 uM after 8 hrs by LC-MS/MS analysis; type: ADME, cell-free; settings: read-out: Stability
[11] = Half life in human liver microsomes at 1 uM preincubated for 10 mins followed by NADPH addition measured for 30 to 60 mins by LC-MS/MS analysis; type: ADME
[12] = target: T3, Protein-serine O-palmitoleoyltransferase porcupine (Homo sapiens) (UniProt Q9H237); test: Inhibition of porcupine in HEK293T cells transfected with pLibin-WNT3A plasmid assessed as reduction in Wnt3A secretion into cell culture medium at 0.1 uM after 48 hrs by Western blot method; type: cell-based; settings: HEK-293T; method in brief: as §1
T3 sequence (whole entry): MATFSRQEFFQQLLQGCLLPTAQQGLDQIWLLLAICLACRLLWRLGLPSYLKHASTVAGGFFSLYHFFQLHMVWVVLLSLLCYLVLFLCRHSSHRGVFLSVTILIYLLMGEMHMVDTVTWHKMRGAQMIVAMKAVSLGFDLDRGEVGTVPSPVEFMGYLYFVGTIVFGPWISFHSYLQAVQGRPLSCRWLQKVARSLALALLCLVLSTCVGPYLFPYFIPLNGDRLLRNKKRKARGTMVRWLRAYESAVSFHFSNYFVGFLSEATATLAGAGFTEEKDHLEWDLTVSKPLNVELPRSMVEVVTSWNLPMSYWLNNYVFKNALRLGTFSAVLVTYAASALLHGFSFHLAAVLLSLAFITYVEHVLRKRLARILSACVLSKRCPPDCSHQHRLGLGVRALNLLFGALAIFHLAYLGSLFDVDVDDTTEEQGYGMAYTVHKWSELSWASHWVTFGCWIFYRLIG

## O=C(NCc1ccc2c(c1)oc1ccccc12)c1ccc(-c2cnccn2)cc1
[1]
  IC50: 701 nM

## Cc1cc(-c2ncc(CNC(=O)c3ccc4c5ccccc5n(C)c4c3)cc2F)ccn1
[1]
  IC50: 175 nM

## Cc1cc(-c2ncc(CNC(=O)c3ccc4c(c3)[nH]c3ccccc34)cc2F)ccn1.Cl
[2]
  solubility: 1.24 µM

## Cc1cc(-c2ncc(CNC(=O)c3ccc4c(c3)[nH]c3ccccc34)cc2C)ccn1
[1]
  IC50: 10 nM

## Cc1cc(-c2ccc(CNC(=O)c3ccc4c(c3)oc3ccccc34)cc2)ccn1
[1]
  IC50: 9.1 nM

## Cc1cc(-c2ccc(CNC(=O)c3ccc(-c4ccccc4)cc3)cc2)ccn1
[1]
  IC50: 1 nM

## Cc1cc(-c2ccc(CNC(=O)c3ccc4c(c3)[nH]c3ccccc34)nc2)ccn1
[1]
  IC50: 18 nM

## Cn1nccc1-c1ccc(CNC(=O)c2ccc3c(c2)[nH]c2ccccc23)cc1
[1]
  IC50: 130 nM

## Cc1cc(-c2ncc(CNC(=O)c3ccc4c(c3)C(=O)c3ccccc3-4)cc2F)ccn1
[1]
  IC50: 44 nM

## Cc1cn(-c2ccc(CNC(=O)c3ccc4c(c3)[nH]c3ccccc34)cc2)cn1
[1]
  IC50: 119 nM

## O=C(NCc1ccc2c(c1)Cc1ccccc1-2)c1ccc(-c2cnccn2)cc1
[1]
  IC50: > 1000 nM

## Cc1cc(-c2ncc(CNC(=O)c3ccc4c(c3)oc3ccccc34)cc2F)ccn1
[1]
  IC50: 3.1 nM

## Cc1cc(-c2ccc(CNC(=O)c3ccc4c5ccccc5n(C)c4c3)cc2)ccn1
[1]
  IC50: > 1000 nM

## Cc1cc(-c2ccc(CNC(=O)c3ccc4c(c3)[nH]c3ccccc34)cc2)ccn1 [listing 1 of 2 here]
[3]
  Activity: Non-Toxic
CYP3A4
  inhibition at 10 min, 10 µM: 7%
[4]
  CLint scaled at 1 µM: 141 mL/min/kg
CYP2C19
  inhibition at 10 min, 10 µM: 8%
[5]
  remaining at 24 h, 200 µM: 100%
[6]
  half-life at 1 µM: 4.62 h
CYP2C9
  inhibition at 10 min, 10 µM: -22%
[7]
  half-life at 1 µM: 0.717 h
[8]
  CLint scaled at 1 µM: 59 mL/min/kg
CYP1A2
  inhibition at 10 min, 10 µM: 64%
[9]
  CLint scaled at 1 µM: 7 mL/min/kg
CYP2D6
  inhibition at 10 min, 10 µM: 9%
[1]
  IC50: 7.5 nM
[10]
  remaining at 8 h, 1 µM: 100%
[11]
  half-life at 1 µM: 0.5 h

## Cc1cc(-c2ccc(CNC(=O)c3ccc4c(c3)[nH]c3ccccc34)cc2)ccn1.Cl
[2]
  solubility: 0.16 µM

## N#Cc1ccc2cc(CNC(=O)c3ccc4c(c3)[nH]c3ccccc34)ccc2c1
[1]
  IC50: 13 nM

## Cc1cc(-c2ncc(CNC(=O)c3ccc4c(c3)[nH]c3ccccc34)cc2F)ccn1 [listing 1 of 2 here]
[12]
  inhibition: Active

## Cc1cc(-c2ncc(CNC(=O)c3ccc4c(c3)Cc3ccccc3-4)cc2F)ccn1
[1]
  IC50: 9.2 nM

## Cc1cc(-c2ncc(CNC(=O)c3ccc4c(c3)[nH]c3ccccc34)cc2F)ccn1 [listing 2 of 2 here]
[3]
  Activity: Non-Toxic
CYP3A4
  inhibition at 10 min, 10 µM: 69%
[4]
  CLint scaled at 1 µM: 109 mL/min/kg
CYP2C19
  inhibition at 10 min, 10 µM: 59%
[5]
  remaining at 24 h, 200 µM: 100%
[6]
  half-life at 1 µM: 1.33 h
CYP2C9
  inhibition at 10 min, 10 µM: 31%
[7]
  half-life at 1 µM: 0.917 h
[8]
  CLint scaled at 1 µM: 57 mL/min/kg
CYP1A2
  inhibition at 10 min, 10 µM: 73%
[9]
  CLint scaled at 1 µM: 24 mL/min/kg
CYP2D6
  inhibition at 10 min, 10 µM: 37%
[1]
  IC50: 0.5 nM
[10]
  remaining at 8 h, 1 µM: 100%
[11]
  half-life at 1 µM: 0.517 h

## Cc1cc(-c2ncc(CNC(=O)c3ccc4c(c3)C(F)(F)c3ccccc3-4)cc2F)ccn1
[1]
  IC50: 16 nM

## Cc1cc(-c2ccc(CNC(=O)c3ccc4c(c3)[nH]c3ccccc34)cn2)ccn1
[1]
  IC50: 6.2 nM

## Cc1cc(-c2ccc(CNC(=O)c3ccc4c(c3)C(F)(F)c3ccccc3-4)cc2)ccn1
[1]
  IC50: 60 nM

## Cc1cc(-c2ncc(CC(=O)Nc3ccc(-c4cnccn4)cn3)cc2C)ccn1 [WNT-974]
[3]
  Activity: Non-Toxic
[4]
  CLint scaled at 1 µM: 22 mL/min/kg
[5]
  remaining at 24 h, 200 µM: 66%
[12]
  inhibition: Active
[6]
  half-life at 1 µM: 12.8 h
[7]
  half-life at 1 µM: 4.62 h
[8]
  CLint scaled at 1 µM: 2 mL/min/kg
[9]
  CLint scaled at 1 µM: 3 mL/min/kg
[1]
  IC50: 0.9 nM
[10]
  remaining at 8 h, 1 µM: 100%
[11]
  half-life at 1 µM: 9.35 h

## O=C(NCc1ccc2c(c1)Cc1ccccc1-2)c1ccc(-c2ccccc2)cc1
[1]
  IC50: > 1000 nM

## Cc1cc(-c2ccc(CNC(=O)c3ccc4c(c3)Cc3ccccc3-4)cc2)ccn1
[1]
  IC50: 35 nM

## Cc1cc(-c2ccc(CNC(=O)c3ccc4c(c3)C(=O)c3ccccc3-4)cc2)ccn1
[1]
  IC50: 85 nM

## Cc1cc(-c2ccc(CNC(=O)c3ccc4c(c3)[nH]c3ccccc34)cc2)ccn1 [listing 2 of 2 here]
[12]
  inhibition: Active

## O=C(NCc1ccc(-n2ccnc2)cc1)c1ccc2c(c1)[nH]c1ccccc12
[1]
  IC50: 314 nM

## O=C(NCc1ccc(-c2ccncc2)cc1)c1ccc2c(c1)[nH]c1ccccc12
[1]
  IC50: 18 nM

## O=C(NCc1ccc2cnccc2c1)c1ccc2c(c1)[nH]c1ccccc12
[1]
  IC50: 207 nM
